Source: ChEMBL document CHEMBL1921722, “In vitro and in vivo evaluation of select kahalalide F analogs with antitumor and antifungal activities” (Bioorg Med Chem, 2011)
In brackets after ≈: the same amount, converted by molar mass. Activity calls are given as the source filed them.

Experiments:
MOLT-4 = experiment: Cytotoxicity against human MOLT4 cells assessed as cell growth at 8 uM by sulforhodamine B assay relative to control; assay type: functional; conditions: read-out: Activity
SK-MEL-28 = experiment: Cytotoxicity against human SK-MEL-28 cells assessed as cell growth at 800 nM by sulforhodamine B assay relative to control; assay type: functional; conditions: read-out: Activity
OVCAR-4 [1] = experiment: Cytotoxicity against human OVCAR4 cells by sulforhodamine B assay; assay type: functional
Method in brief: (§1)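 NCI Developmental Therapeutics Program 60-cell-line human tumor panel screen, run at NCI. A single-concentration pre-screen was followed by a five-concentration dose-response in 10-fold steps. GI50 is the concentration that reduces growth of treated cells to half that of untreated control cells. TGI is the concentration that completely halts growth.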

786-0 = experiment: Cytotoxicity against human 786-0 cells assessed as cell growth at 8 uM by sulforhodamine B assay relative to control; assay type: functional; conditions: read-out: Activity
Method in brief: (§2)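 Run at NCI in the DTP 60-cell-line human tumor panel by standard procedure. Compounds were first screened at a single concentration, then tested at five tenfold-spaced concentrations. GI50 is the concentration reducing treated-cell growth to half that of untreated controls; TGI is the concentration completely halting growth.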

IGROV-1 [2] = experiment: Cytotoxicity against human IGROV1 cells by sulforhodamine B assay; assay type: functional; method in brief: as §1
Candida albicans = experiment: Antimicrobial activity against Candida albicans ATCC 90028 by CLSI method; assay type: functional, organism-based
K562 = experiment: Cytotoxicity against human K562 cells by sulforhodamine B assay; assay type: functional; method in brief: as §1
LOX IMVI [3] = experiment: Cytotoxicity against human LOXIMVI cells assessed as cell growth at 80 uM by sulforhodamine B assay relative to control; assay type: functional; conditions: read-out: Activity
NCI-H23 = experiment: Antitumor activity against human NCI-H23 cells xenografted in mouse assessed as tumor cell killing at 4.7 mg/kg, ip qd for 4 days by MTT assay; assay type: functional, organism-based; design: dose 4.7 mg/kg
Method in brief: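 Hollow-fiber assay in mice. Tumor lines were grown in RPMI-1640 with 10% FBS and 2 mM glutamine. Cells at 2 × 10^6 cells/ml were loaded into 1 mm PVDF fibers (500,000 Da cutoff), heat-sealed at 2 cm and held 24–48 h at 37 °C, 5% CO2 before implantation. Compound was given IP. Fibers were collected the day after the fourth treatment for MTT (OD 540 nm, group means). A ≥50% cut in percent net growth versus vehicle counted as positive.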

HOP-92 [4] = experiment: Cytotoxicity against human HOP92 cells assessed as cell growth at 8 nM by sulforhodamine B assay relative to control; assay type: functional; conditions: read-out: Activity
EKVX [5] = experiment: Cytotoxicity against human EKVX cells assessed as cell growth at 80 nM by sulforhodamine B assay relative to control; assay type: functional; conditions: read-out: Activity
OVCAR-4 [6] = experiment: Cytotoxicity against human OVCAR4 cells assessed as cell growth at 800 nM by sulforhodamine B assay relative to control; assay type: functional; conditions: read-out: Activity
IGROV-1 [7] = experiment: Cytotoxicity against human IGROV1 cells assessed as cell growth at 8 nM by sulforhodamine B assay relative to control; assay type: functional; conditions: read-out: Activity
HT-29 = experiment: Cytotoxicity against human HT-29 cells assessed as cell growth at 8 nM by sulforhodamine B assay relative to control; assay type: functional; conditions: read-out: Activity
UACC-62 [8] = experiment: Cytotoxicity against human UACC62 cells assessed as cell growth at 800 nM by sulforhodamine B assay relative to control; assay type: functional; conditions: read-out: Activity
SR = experiment: Cytotoxicity against human SR cells assessed as cell growth at 800 nM by sulforhodamine B assay relative to control; assay type: functional; conditions: read-out: Activity
UACC-62 [9] = experiment: Cytotoxicity against human UACC62 cells assessed as cell growth at 80 nM by sulforhodamine B assay relative to control; assay type: functional; conditions: read-out: Activity
EKVX [10] = experiment: Cytotoxicity against human EKVX cells assessed as cell growth at 8 nM by sulforhodamine B assay relative to control; assay type: functional; conditions: read-out: Activity
UACC-257 [11] = experiment: Cytotoxicity against human UACC257 cells assessed as cell growth at 8 nM by sulforhodamine B assay relative to control; assay type: functional; conditions: read-out: Activity
UACC-257 [12] = experiment: Cytotoxicity against human UACC257 cells assessed as cell growth at 8 uM by sulforhodamine B assay relative to control; assay type: functional; conditions: read-out: Activity
SK-MEL-2 = experiment: Cytotoxicity against human SK-MEL-2 cells assessed as cell growth at 80 nM by sulforhodamine B assay relative to control; assay type: functional; conditions: read-out: Activity
KM12 [13] = experiment: Cytotoxicity against human KM12 cells assessed as cell growth at 80 nM by sulforhodamine B assay relative to control; assay type: functional; conditions: read-out: Activity
SNB-75 = experiment: Cytotoxicity against human SNB75 cells assessed as cell growth at 80 uM by sulforhodamine B assay relative to control; assay type: functional; conditions: read-out: Activity
HL-60(TB) = experiment: Cytotoxicity against human HL-60(TB) cells assessed as cell growth at 800 nM by sulforhodamine B assay relative to control; assay type: functional; conditions: read-out: Activity
LOX IMVI [14] = experiment: Cytotoxicity against human LOXIMVI cells assessed as cell growth at 8 uM by sulforhodamine B assay relative to control; assay type: functional; conditions: read-out: Activity
HCT-116 = experiment: Cytotoxicity against human HCT116 cells by sulforhodamine B assay; assay type: functional
Method in brief: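 Run by the NCI Developmental Therapeutics Program on its 60-line human tumour cell panel using the standard procedure. Compounds went through a single-concentration prescreen first, and those active by NCI criteria went on to a five-concentration growth-inhibition test. GI50 is the concentration that cuts growth of treated cells to half that of untreated control cells.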

NCI-H226 = experiment: Cytotoxicity against human NCI-H226 cells assessed as cell growth at 800 nM by sulforhodamine B assay relative to control; assay type: functional; conditions: read-out: Activity
UACC-62 [15] = experiment: Cytotoxicity against human UACC62 cells assessed as cell growth at 80 uM by sulforhodamine B assay relative to control; assay type: functional; conditions: read-out: Activity
NCI/ADR-RES [16] = experiment: Cytotoxicity against human NCI/ADR-RES cells assessed as cell growth at 8 nM by sulforhodamine B assay relative to control; assay type: functional; conditions: read-out: Activity
KM12 [17] = experiment: Cytotoxicity against human KM12 cells by sulforhodamine B assay; assay type: functional; method in brief: as §1
COLO 205 = experiment: Cytotoxicity against human COLO205 cells assessed as cell growth at 8 uM by sulforhodamine B assay relative to control; assay type: functional; conditions: read-out: Activity; method in brief: as §2
PC-3 = experiment: Cytotoxicity against human PC3 cells assessed as cell growth at 80 nM by sulforhodamine B assay relative to control; assay type: functional; conditions: read-out: Activity
KM12 [18] = experiment: Cytotoxicity against human KM12 cells assessed as cell growth at 8 nM by sulforhodamine B assay relative to control; assay type: functional; conditions: read-out: Activity
TK-10 = experiment: Cytotoxicity against human TK10 cells assessed as cell growth at 8 nM by sulforhodamine B assay relative to control; assay type: functional; conditions: read-out: Activity
IGROV-1 [19] = experiment: Cytotoxicity against human IGROV1 cells assessed as cell growth at 80 uM by sulforhodamine B assay relative to control; assay type: functional; conditions: read-out: Activity
HOP-92 [20] = experiment: Cytotoxicity against human HOP92 cells assessed as cell growth at 80 nM by sulforhodamine B assay relative to control; assay type: functional; conditions: read-out: Activity
NCI/ADR-RES [21] = experiment: Cytotoxicity against human NCI/ADR-RES cells by sulforhodamine B assay; assay type: functional; method in brief: as §1

SMILES: C/C=C1\NC(=O)[C@H](Cc2ccccc2)NC(=O)[C@@H](C(C)C)NC(=O)[C@@H]([C@@H](C)CC)NC(=O)[C@H](NC(=O)[C@H](NC(=O)[C@H](CCCNCc2ccc(F)c(C)c2)NC(=O)[C@H]2CCCN2C(=O)[C@H](NC(=O)[C@@H](NC(=O)[C@@H](NC(=O)[C@H](NC(=O)CCCC(C)C)C(C)C)[C@@H](C)O)C(C)C)C(C)C)[C@@H](C)CC)[C@@H](C)OC(=O)[C@H](C(C)C)NC1=O
- growth at 8 µM (MOLT-4): -5%
- growth at 0.8 µM (SK-MEL-28): 75%
- GI50 (OVCAR-4 [1]): 0.269 µM
- TGI (OVCAR-4 [1]; read-out: pTGI (converted)): 0.955 µM
- growth at 8 µM (786-0): -99%
- GI50 (IGROV-1 [2]): 0.708 µM
- TGI (IGROV-1 [2]; read-out: pTGI (converted)): 1.86 µM
- IC50 (Candida albicans): 3.64 µM
- MFC (Candida albicans): 20 µM (≈ 32 µg/mL)
- MIC (Candida albicans): 10 µM (≈ 16 µg/mL)
- GI50 (K562): 1.82 µM
- CC50 (K562; read-out: pLC50 (the source's name) (converted)): > 75.9 µM
- TGI (K562; read-out: pTGI (converted)): 3.89 µM
- growth at 80 µM (LOX IMVI [3]): -92%
- Activity (NCI-H23): inactive
- growth at 0.008 µM (HOP-92 [4]): 104%
- growth at 0.08 µM (EKVX [5]): 97%
- growth at 0.8 µM (OVCAR-4 [6]): 7%
- growth at 0.008 µM (IGROV-1 [7]): 104%
- growth at 0.008 µM (HT-29): 100%
- growth at 0.8 µM (UACC-62 [8]): 93%
- growth at 0.8 µM (SR): 98%
- growth at 0.08 µM (UACC-62 [9]): 104%
- growth at 0.008 µM (EKVX [10]): 101%
- growth at 0.008 µM (UACC-257 [11]): 102%
- growth at 8 µM (UACC-257 [12]): -78%
- growth at 0.08 µM (SK-MEL-2): 101%
- growth at 0.08 µM (KM12 [13]): 98%
- growth at 80 µM (SNB-75): -19%
- growth at 0.8 µM (HL-60(TB)): 106%
- growth at 8 µM (LOX IMVI [14]): -85%
- GI50 (HCT-116): 1.38 µM
- LC50 (HCT-116): 4.27 µM
- TGI (HCT-116; read-out: pTGI (converted)): 2.45 µM
- growth at 0.8 µM (NCI-H226): 98%
- growth at 80 µM (UACC-62 [15]): -91%
- growth at 0.008 µM (NCI/ADR-RES [16]): 105%
- GI50 (KM12 [17]; read-out: GI50): 0.155 µM
- TGI (KM12 [17]; read-out: TGI): 0.328 µM
- GI50 (KM12 [17]; read-out: pGI50 (converted)): 0.155 µM
- TGI (KM12 [17]; read-out: pTGI (converted)): 0.331 µM
- growth at 8 µM (COLO 205): -76%
- growth at 0.08 µM (PC-3): 104%
- growth at 0.008 µM (KM12 [18]): 107%
- growth at 0.008 µM (TK-10): 112%
- growth at 80 µM (IGROV-1 [19]): -26%
- growth at 0.08 µM (HOP-92 [20]): 105%
- GI50 (NCI/ADR-RES [21]): 1.32 µM
- LC50 (NCI/ADR-RES [21]): 5.25 µM
- TGI (NCI/ADR-RES [21]; read-out: pTGI (converted)): 2.63 µM
